Test results published in ChEMBL document CHEMBL1127424, “7-azetidinylquinolones as antibacterial agents. 2. Synthesis and biological activity of 7-(2,3-disubstituted-1-azetidinyl)-4-oxoquinoline- and -1,8-naphthyridine-3-carboxylic acids. Properties and structure-activity relationships of quinolones with an azetidine moiety” (J Med Chem, 1994).
Values after ≈ are worked out from the molar mass of the structure shown. Values joined by “and” are separate entries in the source; they are usually repeats but may differ in a detail not shown here. Equal entries are not always repeated.

Assays:
[1] = Measured ionization constant (pKa); format: physicochemical; details: read-out: pKa1
Outline: (§1)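 Spectrophotometric titration at 20 ± 1 °C, 0.1 M ionic strength, pH varied with H2SO4 or NaOH made up in the compound stock. Absorbance followed at compound-specific wavelengths chosen from 200–400 nm scans. pKa1 and pKa2 taken as the inflection points of the two-step absorbance vs pH curve.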

[2] = Dissociation constant (pKa); format: physicochemical; details: read-out: pKa2; outline: as §1
[3] = HPLC capacity factor (k'); format: ADME
Outline: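 Ion-pair reversed-phase HPLC on ODS-2 (10 μm) at 45 °C. Mobile phase: 10 mM sodium heptanesulfonate plus 50 mM KH2PO4 (pH 3.5)–methanol 45:55, 1 mL/min. Samples at 100 μg/mL in DMF, injected in duplicate, UV 280 nm. k' = (tR − t0)/t0.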

[4] = Solubility (buffer pH 7.4); format: physicochemical; details: read-out: S
Outline: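 Excess solid shaken in 0.05 M phosphate buffer pH 7.4 for 24 h at 25 °C. Suspension filtered through 0.22 μm, discarding the first portion. Filtrate diluted in 0.1 N HCl or 0.1 N NaOH and read by UV at the compound's absorbance maximum.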

[5] = AUC (0-4 hr) ug/ml/h; format: ADME, cell-free; set-up: time < 4 hr; concentration or dose not given beside the values; details: plasma
Outline: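 Mice dosed once orally at 50 mg/kg; blood taken from groups of six mice at 0.5, 1, 2 and 4 h. Serum drug assayed by disk agar diffusion bioassay (Bacillus subtilis ATCC 6633 on Seed Agar, 37 °C, 18 h), giving total activity.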

Bacillus cereus = experiment: In vitro minimum inhibitory concentration for Bacillus cereus ATCC 11778; format: functional
Outline: (§2)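 Serial 2-fold agar dilution in Mueller Hinton medium, run alongside a reference quinolone. Inoculum adjusted to 10⁸ cfu/mL; compound range 0.007–16 μg/mL.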

Bacillus subtilis = experiment: In vitro minimum inhibitory concentration for Bacillus subtilis ATCC 6633; format: functional; outline: as §2
Escherichia coli = experiment: In vitro minimum inhibitory concentration for Escherichia coli ATCC 10799; format: functional; outline: as §2
Enterobacter cloacae = experiment: In vitro minimum inhibitory concentration for Enterobacter cloacae ATCC 23355; format: functional
Klebsiella pneumoniae = experiment: In vitro minimum inhibitory concentration to inhibit Klebsiella pneumoniae ATCC 10031; format: functional; outline: as §2
Mus musculus [6] = experiment: Evaluation of efficacy on systemic infections Escherichia coli HM-42, after oral administration in mice; format: functional
Outline: (§3)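 Single oral dose given immediately after infection, one of four doses per group, chosen from in vitro activity. Survival scored after one week. ED50 (total mg/kg protecting 50%) interpolated from survival rates.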

Mus musculus [7] = experiment: Evaluation of efficacy on systemic infections Pseudomonas aeruginosa HS-116, after oral administration in mice; format: functional; outline: as §3
Mus musculus [8] = experiment: Evaluation of efficacy on systemic infections Staphylococcus aureus HS-93, after oral administration in mice; format: functional; outline: as §3
Morganella morganii = experiment: In vitro minimum inhibitory concentration for Morganella morganii ATCC 8019; format: functional; outline: as §2
Proteus vulgaris = experiment: In vitro minimum inhibitory concentration for Proteus vulgaris ATCC 8427; format: functional; outline: as §2
[9] = tested on: Staphylococcus epidermidis; experiment: In vitro minimum inhibitory concentration for Staphylococcus epidermidis ATCC 155-1; format: functional; outline: as §2
Staphylococcus aureus = experiment: In vitro minimum inhibitory concentration for Staphylococcus aureus ATCC 25178; format: functional; outline: as §2
Enterococcus faecalis = experiment: In vitro minimum inhibitory concentration for Streptococcus faecalis ATCC 10541; format: functional; outline: as §2
Pseudomonas aeruginosa = experiment: In vitro minimum inhibitory concentration for Pseudomonas aeruginosa ATCC 10145; format: functional; outline: as §2

| Structure (SMILES) | pKa [1] | pKa [2] | Log k' [3] | solubility [4] | AUC [5] | MIC (Bacillus cereus) | MIC (Bacillus subtilis) | MIC (Escherichia coli) | MIC (Enterobacter cloacae) | MIC (Klebsiella pneumoniae) | MIC (Morganella morganii) | MIC (Proteus vulgaris) | MIC [9] | MIC (Staphylococcus aureus) | MIC (Enterococcus faecalis) | MIC (Pseudomonas aeruginosa) | ED50 (Mus musculus [6]) | ED50 (Mus musculus [7]) | ED50 (Mus musculus [8]) |
| --- | --- | --- | --- | --- | --- | --- | --- | --- | --- | --- | --- | --- | --- | --- | --- | --- | --- | --- | --- |
| C[C@H]1[C@@H](N)CN1c1cc2c(cc1F)c(=O)c(C(=O)O)cn2C1CC1 | – | – | 0.0457 | 6.1 µg/mL (≈ 18.4 µM) | 3700 ng·h/mL | 0.06 µg/mL (≈ 0.181 µM) | 0.03 µg/mL (≈ 0.0905 µM) | 0.06 µg/mL (≈ 0.181 µM) | 0.03 µg/mL (≈ 0.0905 µM) | 0.03 µg/mL (≈ 0.0905 µM) | 0.03 µg/mL (≈ 0.0905 µM) | 0.06 µg/mL (≈ 0.181 µM) | 0.06 µg/mL (≈ 0.181 µM) | 0.12 µg/mL (≈ 0.362 µM) | 0.5 µg/mL (≈ 1.51 µM) | 0.5 µg/mL (≈ 1.51 µM) | 20 mg/kg | 277 mg/kg | 36.7 mg/kg |
| CN(C)C1CN(c2cc3c(cc2F)c(=O)c(C(=O)O)cn3C2CC2)C1 | 6.44 | 7.81 | 0.482 | – | – | – | – | – | – | – | – | – | – | – | – | – | – | – | – |
| CNC1CN(c2cc3c(cc2F)c(=O)c(C(=O)O)cn3C2CC2)C1 | 6.54 | 8.56 | 0.0215 | – | – | – | – | – | – | – | – | – | – | – | – | – | – | – | – |
| CC1(N)CN(c2cc3c(cc2F)c(=O)c(C(=O)O)cn3C2CC2)C1 | 6.58 | 8.55 | -0.1249 | – | – | – | – | – | – | – | – | – | – | – | – | – | – | – | – |
| C[C@H]1[C@H](N)CN1c1cc2c(cc1F)c(=O)c(C(=O)O)cn2C1CC1 | 6.46 | – | -0.0132 | 9.9 µg/mL (≈ 29.9 µM) | 9200 ng·h/mL | 0.06 µg/mL (≈ 0.181 µM) | 0.03 µg/mL (≈ 0.0905 µM) | 0.03 µg/mL (≈ 0.0905 µM) | 0.03 µg/mL (≈ 0.0905 µM) | 0.03 µg/mL (≈ 0.0905 µM) | 0.03 µg/mL (≈ 0.0905 µM) | 0.06 µg/mL (≈ 0.181 µM) | 0.12 µg/mL (≈ 0.362 µM) | 0.12 µg/mL (≈ 0.362 µM) | 0.25 µg/mL (≈ 0.754 µM) | 0.25 µg/mL (≈ 0.754 µM) | 3.5 mg/kg | 108 mg/kg | 22.3 mg/kg |
| CN(C)C1(C)CN(c2cc3c(cc2F)c(=O)c(C(=O)O)cn3C2CC2)C1 | 6.47 | 7.9 | 0.5153 | – | – | – | – | – | – | – | – | – | – | – | – | – | – | – | – |
| CC1(N)CN(c2nc3c(cc2F)c(=O)c(C(=O)O)cn3C2CC2)C1 | 6.38 | 8.21 | -0.1606 | 13.9 µg/mL (≈ 41.8 µM) | – | – | – | – | – | – | – | – | – | – | – | – | – | – | – |
| C[C@H]1[C@H](N)CN1c1c(F)c(N)c2c(=O)c(C(=O)O)cn(C3CC3)c2c1F | 6.65 | – | 0.0828 | 37.7 µg/mL (≈ 103 µM) | 12300 ng·h/mL | 0.015 µg/mL (≈ 0.0412 µM) | 0.015 µg/mL (≈ 0.0412 µM) | 0.03 µg/mL (≈ 0.0823 µM) | 0.015 µg/mL (≈ 0.0412 µM) | 0.015 µg/mL (≈ 0.0412 µM) | 0.015 µg/mL (≈ 0.0412 µM) | 0.06 µg/mL (≈ 0.165 µM) | 0.015 µg/mL (≈ 0.0412 µM) | 0.015 µg/mL (≈ 0.0412 µM) | 0.06 µg/mL (≈ 0.165 µM) | 0.25 µg/mL (≈ 0.686 µM) | 4.2 mg/kg | 102 mg/kg | 8.7 mg/kg |
| C[C@H]1[C@H](N)CN1c1cc2c(cc1F)c(=O)c(C(=O)O)cn2-c1ccc(F)cc1F [CETEFLOXACIN] | – | – | 0.1875 | 31 µg/mL (≈ 76.9 µM) | 30200 ng·h/mL | 0.25 µg/mL (≈ 0.62 µM) | 0.03 µg/mL (≈ 0.0744 µM) | 0.12 µg/mL (≈ 0.298 µM) | 0.12 µg/mL (≈ 0.298 µM) | 0.015 µg/mL (≈ 0.0372 µM) | 0.25 µg/mL (≈ 0.62 µM) | 0.5 µg/mL (≈ 1.24 µM) | 0.12 µg/mL (≈ 0.298 µM) | 0.12 µg/mL (≈ 0.298 µM) | 1 µg/mL (≈ 2.48 µM) | 2 µg/mL (≈ 4.96 µM) | 6 mg/kg | 77.9 mg/kg | 8.1 mg/kg |

Continued, in another order:

| pKa [1] | pKa [2] | Log k' [3] | solubility [4] | AUC [5] | MIC (Bacillus cereus) | MIC (Bacillus subtilis) | MIC (Escherichia coli) | MIC (Enterobacter cloacae) | MIC (Klebsiella pneumoniae) | MIC (Morganella morganii) | MIC (Proteus vulgaris) | MIC [9] | MIC (Staphylococcus aureus) | MIC (Enterococcus faecalis) | MIC (Pseudomonas aeruginosa) | Structure (SMILES) | ED50 (Mus musculus [6]) | ED50 (Mus musculus [7]) | ED50 (Mus musculus [8]) |
| --- | --- | --- | --- | --- | --- | --- | --- | --- | --- | --- | --- | --- | --- | --- | --- | --- | --- | --- | --- |
| 6.47 | 8.65 | 0.0875 | 0.7 µg/mL (≈ 2.03 µM) | – | – | – | – | – | – | – | – | – | – | – | – | CNC1(C)CN(c2cc3c(cc2F)c(=O)c(C(=O)O)cn3C2CC2)C1 | – | – | – |
| 6.05 | 8.12 | 0.604 | 23.6 µg/mL (≈ 62.5 µM) | – | – | – | – | – | – | – | – | – | – | – | – | CN(C)C1(C)CN(c2c(F)cc3c(=O)c(C(=O)O)cn(C4CC4)c3c2F)C1 | – | – | – |
| 6.08 | 8.45 | 0.1061 | 1.7 µg/mL (≈ 4.65 µM) | – | – | – | – | – | – | – | – | – | – | – | – | CC1(N)CN(c2c(F)cc3c(=O)c(C(=O)O)cn(C4CC4)c3c2Cl)C1 | – | – | – |
| 6 | 8.14 | 0.584 | 58 µg/mL (≈ 160 µM) | – | – | – | – | – | – | – | – | – | – | – | – | CN(C)C1CN(c2c(F)cc3c(=O)c(C(=O)O)cn(C4CC4)c3c2F)C1 | – | – | – |
| 6.26 | 8.58 | 0.1055 | 0.5 µg/mL (≈ 1.38 µM) | – | – | – | – | – | – | – | – | – | – | – | – | CNC1(C)CN(c2c(F)cc3c(=O)c(C(=O)O)cn(C4CC4)c3c2F)C1 | – | – | – |
| 6.2 | 8.57 | 0.0996 | – | – | – | – | – | – | – | – | – | – | – | – | – | CCNC1CN(c2c(F)cc3c(=O)c(C(=O)O)cn(C4CC4)c3c2F)C1 | – | – | – |
| 6.18 | 8.44 | 0.039 | 1.7 µg/mL (≈ 4.87 µM) | – | – | – | – | – | – | – | – | – | – | – | – | CNC1CN(c2c(F)cc3c(=O)c(C(=O)O)cn(C4CC4)c3c2F)C1 | – | – | – |
| 6.12 | 8.2 | -0.0438 | 1.8 µg/mL (≈ 5.37 µM) | – | – | – | – | – | – | – | – | – | – | – | – | NC1CN(c2c(F)cc3c(=O)c(C(=O)O)cn(C4CC4)c3c2F)C1 | – | – | – |
| 6.23 | 8.33 | -0.0177 and 0.0094 | – | – | – | – | – | – | – | – | – | – | – | – | – | CC1(N)CN(c2c(F)cc3c(=O)c(C(=O)O)cn(C4CC4)c3c2F)C1 | – | – | – |
| 6.08 | 8.2 | 0.769 | 97.1 µg/mL (≈ 257 µM) | 23200 ng·h/mL | 1 µg/mL (≈ 2.65 µM) | 0.015 µg/mL (≈ 0.0397 µM) | 0.25 µg/mL (≈ 0.662 µM) | 0.12 µg/mL (≈ 0.318 µM) | 0.06 µg/mL (≈ 0.159 µM) | 0.25 µg/mL (≈ 0.662 µM) | 0.25 µg/mL (≈ 0.662 µM) | 0.06 µg/mL (≈ 0.159 µM) | 0.12 µg/mL (≈ 0.318 µM) | 1 µg/mL (≈ 2.65 µM) | 2 µg/mL (≈ 5.3 µM) | C[C@@H]1[C@@H](N(C)C)CN1c1c(F)cc2c(=O)c(C(=O)O)cn(C3CC3)c2c1F | 3.1 mg/kg | 164 mg/kg | 17.9 mg/kg |
